In one data set the target is Histamine H4 receptor (Homo sapiens, UniProt Q9H3N8). Nature of the data set: Displacement of [3H]histamine from human histamine H4 receptor expressed in HEK cells. It is filed as cell-based, HEK293. (In general: Loss of bound radioactivity is the signal in a displacement assay; it reports binding, not function.)
Data set [1] in a line: Solubility of the compound at pH 6.8. It is filed as physicochemical. The settings on record: buffer. Summed up: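 Solubility determined by the DMSO solution precipitation method.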
The nature of data set [2]: Half life in mouse liver microsomes. The data set is classed as ADME, Microsome. On the technique in general: Liver microsomes are a subcellular fraction often used to study metabolism.
Data set [3] in a line: Half life in human liver microsomes. It is filed as ADME, Microsome.

≈ marks a conversion by molar mass, not a printed value.

Chain of Histamine H4 receptor (Q9H3N8 whole entry): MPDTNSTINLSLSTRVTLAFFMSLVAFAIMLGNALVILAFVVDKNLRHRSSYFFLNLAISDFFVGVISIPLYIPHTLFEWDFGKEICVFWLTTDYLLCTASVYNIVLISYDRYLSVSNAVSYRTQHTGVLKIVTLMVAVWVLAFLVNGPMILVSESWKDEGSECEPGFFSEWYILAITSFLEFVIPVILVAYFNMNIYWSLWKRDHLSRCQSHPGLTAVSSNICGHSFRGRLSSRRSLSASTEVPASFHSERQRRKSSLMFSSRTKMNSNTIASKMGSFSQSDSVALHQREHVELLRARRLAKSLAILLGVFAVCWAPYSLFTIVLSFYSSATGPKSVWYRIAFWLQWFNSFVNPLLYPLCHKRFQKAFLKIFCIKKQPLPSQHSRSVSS

With `CC(=O)c1ccc2[nH]c(C(=O)N3CCN(C)CC3)cc2c1`, the inhibitory constant (Ki) (as a rule, a dissociation constant, usually derived from enzyme kinetics or from competition with a known ligand) at Histamine H4 receptor is 12600 nM. This lies in the double-digit micromolar range.
For the molecule `Cc1cccc2cc(C(=O)N3CCN(C)CC3)[nH]c12`, the Ki on Histamine H4 receptor is 12.6 nM.
The same measure, in the same setting: in the case of `CN1CCN(C(=O)c2cc3cc(F)ccc3[nH]2)CC1` it was 15.8 nM.
The molecule `CN1CCN(C(=O)c2cc3cc(Cl)cc(F)c3[nH]2)CC1` showed an inhibition constant Ki on Histamine H4 receptor of 6.31 nM.
On to `CN1CCN(C(=O)c2cc3c(O)cccc3[nH]2)CC1`, for which, on Histamine H4 receptor, affinity was put at a Ki of 158 nM.
`CN1CCCN(C(=O)c2cc3cccc(C(F)(F)F)c3[nH]2)CC1` gave a Ki on Histamine H4 receptor of 5010 nM.
On Histamine H4 receptor, `CN1CCN(C(=O)c2cc3c(F)cccc3[nH]2)CC1` gave a Ki of 31.6 nM.
Molecule `CN1CCN(C(=O)c2cc3c(F)ccc(F)c3[nH]2)CC1` gave an inhibitory constant (Ki) on Histamine H4 receptor of 79.4 nM.
As for `O=C(c1cc2cc(Cl)cc(F)c2[nH]1)N1CC(N2CCCC2)C1`, the Ki on Histamine H4 receptor is 15.8 nM.
On Histamine H4 receptor, `CN1CCN(C(=O)c2cc3cccc(C(F)(F)F)c3[nH]2)CC1` gave an inhibitory constant (Ki) of 1000 nM.
In the case of `CN1CCN(C(=O)c2cc3c(F)c(Cl)ccc3[nH]2)CC1`, affinity at Histamine H4 receptor was put at a Ki of 6.31 nM.
With `CNC1CN(C(=O)c2cc3cc(Cl)cc(C)c3[nH]2)C1`, the solubility – broadly, the concentration that dissolves in the medium under given conditions – in data set [1] came to 51 µg/mL (≈ 184 µM). Besides, the half-life (usually the time in which the quantity being followed falls by half) was 26 min in data set [2] and over 90 min in data set [3]. Also, on Histamine H4 receptor, the inhibitory constant (Ki) was 200 nM.
In the case of `CN1CCCN(C(=O)c2cc3cccc(F)c3[nH]2)CC1`, the inhibition constant (Ki) on Histamine H4 receptor is 398 nM.
For `CN1CCN(C(=O)c2cc3cc(Cl)ccc3o2)CC1`, the Ki on Histamine H4 receptor was 251 nM.
Same read-out and setting: as for `CN1CCN(C(=O)c2cc3cc([N+](=O)[O-])ccc3[nH]2)CC1`, the figure is 79.4 nM; as for `CN[C@@H]1CCN(C(=O)c2cc3cccc(F)c3[nH]2)C1`, 501 nM; as for `CN1CCN(C(=O)c2cc3c([N+](=O)[O-])cccc3[nH]2)CC1`, 794 nM.
Consider `CN1CCN(C(=O)c2cc3ccc(O)cc3[nH]2)CC1`, for which the Ki at Histamine H4 receptor was 25.1 nM.
On Histamine H4 receptor, `CC(=O)c1cccc2[nH]c(C(=O)N3CCN(C)CC3)cc12` had a Ki of 5010 nM.
Same read-out and setting: as for `CN1CCN(C(=O)c2cc3cccc([N+](=O)[O-])c3[nH]2)CC1`, the figure is 794 nM; as for `O=C(c1cc2cc(Cl)cc(F)c2[nH]1)N1CCNCC1`, 20 nM.
As for `CN1CCN(C(=O)c2cc3ccc(N)cc3[nH]2)CC1`, the Ki at Histamine H4 receptor was 79.4 nM.
For the molecule `CN1CCN(C(=O)c2cc3cc(Cl)cc(N)c3[nH]2)CC1`, the concentration in solution in data set [1] (solubility) was 67 µg/mL (≈ 229 µM). The half-life in data set [2] was determined as 14 min; in data set [3] it was 66 min. The molecule further showed a Ki on Histamine H4 receptor of 5.01 nM.
With `CN1CCN(C(=O)c2cc3cccnc3[nH]2)CC1`, the inhibition constant (Ki) at Histamine H4 receptor is 2000 nM. That is a single-digit micromolar value.
In turn, `CN1CCN(C(=O)c2cc3cccc(F)c3[nH]2)CC1` had a Ki on Histamine H4 receptor of 20 nM.
For the molecule `O=C(c1cc2cccc(F)c2[nH]1)N1CC(N2CCCC2)C1`, the affinity at Histamine H4 receptor corresponds to a Ki of 39.8 nM.
On to `CN1CCN(C(=O)c2cc3c(Cl)c(Cl)ccc3[nH]2)CC1`, for which, at Histamine H4 receptor, the inhibition constant Ki is 6.31 nM.
Same read-out and setting: as for `O=C(c1cc2cc(Cl)ccc2[nH]1)N1CC(N2CCCC2)C1`, the figure is 10 nM; as for `CN[C@@H]1CCN(C(=O)c2cc3cccc(C)c3[nH]2)C1`, 631 nM; as for `Cc1cccc2cc(C(=O)N3CCCN(C)CC3)[nH]c12`, 1580 nM.
The molecule `O=C(c1cc2cccc(F)c2[nH]1)N1CCNCC1` gave a Ki on Histamine H4 receptor of 100 nM. This Ki lies about 16-fold lower than the previous one.
With `CN1CCCN(C(=O)c2cc3cc(Cl)cc(F)c3[nH]2)CC1`, the affinity at Histamine H4 receptor corresponds to a Ki of 63.1 nM. This Ki is about 1.6-fold lower than that of the molecule before.
In the case of `CN1CCN(C(=O)c2cc3ccc([N+](=O)[O-])cc3[nH]2)CC1`, the Ki at Histamine H4 receptor was 2000 nM.
`CN1CCCN(C(=O)c2cc3c(F)c(Cl)ccc3[nH]2)CC1` showed an inhibition constant (Ki) at Histamine H4 receptor of 31.6 nM.
Consider `COc1cccc2cc(C(=O)N3CCCN(C)CC3)[nH]c12`, for which the Ki on Histamine H4 receptor is 15800 nM.
Molecule `CN1CCN(C(=O)c2cc3cc(Cl)cc([N+](=O)[O-])c3[nH]2)CC1` showed a Ki on Histamine H4 receptor of 398 nM.
Molecule `Cc1cccc2cc(C(=O)N3CCNCC3)[nH]c12` had a Ki on Histamine H4 receptor of 39.8 nM.
As for `Cc1cccc2cc(C(=O)N3CC(N4CCCC4)C3)[nH]c12`, at Histamine H4 receptor, the affinity, expressed as Ki, was 79.4 nM.
Molecule `Cc1cc(Cl)cc2cc(C(=O)N3CCNCC3)[nH]c12` showed a solubility in data set [1] of 65 µg/mL (≈ 234 µM). Moreover, the values for the half-life in data set [2] and in data set [3] were 16 min and over 90 min, respectively. At Histamine H4 receptor, this molecule gave a Ki of 12.6 nM.
The molecule `CN[C@@H]1CCN(C(=O)c2cc3cc(Cl)cc(C)c3[nH]2)C1` returned a solubility in data set [1] of 59 µg/mL (≈ 202 µM). Also, the half-life in data set [2] is 27 min; in data set [3] it was over 90 min. For the same molecule, the Ki at Histamine H4 receptor was 251 nM.
Regarding `CN1CCCN(C(=O)c2cc3c(F)cccc3[nH]2)CC1`, the inhibition constant (Ki) at Histamine H4 receptor was 251 nM.
Take `COc1cccc2cc(C(=O)N3CCN(C)CC3)[nH]c12`: the inhibition constant Ki on Histamine H4 receptor is 2510 nM.
In data set [1], `Cc1cc(Cl)cc2cc(C(=O)N3CC(N4CCCC4)C3)[nH]c12` came in with a solubility of 10 µg/mL (≈ 31.5 µM). Further, the half-life was 11 min in data set [2] and over 90 min in data set [3]. At Histamine H4 receptor, this molecule had a Ki of 31.6 nM.
On Histamine H4 receptor, `O=C(c1cc2cc(Cl)ccc2[nH]1)N1CCCNCC1` gave an inhibition constant Ki of 63.1 nM.
For `Cc1ccc2[nH]c(C(=O)N3CCN(C)CC3)cc2c1`, the inhibition constant (Ki) at Histamine H4 receptor is 50.1 nM.
Same read-out and setting: as for `CN[C@@H]1CCN(C(=O)c2cc3cc(Cl)cc(F)c3[nH]2)C1`, the figure is 251 nM.
The molecule `CN1CCN(C(=O)c2cc3ccncc3[nH]2)CC1` showed an inhibitory constant (Ki) on Histamine H4 receptor of 2000 nM.
Turning to `CN1CCN(C(=O)c2cc3cccc(N)c3[nH]2)CC1`, affinity at Histamine H4 receptor was put at a Ki of 15.8 nM.
The molecule `CN1CCCN(C(=O)c2cc3cc(Cl)ccc3[nH]2)CC1` had a Ki at Histamine H4 receptor of 39.8 nM.
`CN1CCN(C(=O)c2cc3cc(O)ccc3[nH]2)CC1`: affinity at Histamine H4 receptor was put at a Ki of 25.1 nM.
Regarding `Cc1ccc(F)c2cc(C(=O)N3CCN(C)CC3)[nH]c12`, the Ki on Histamine H4 receptor was 39.8 nM.
The same measure, in the same setting: as for `CNC1CN(C(=O)c2cc3cccc(C)c3[nH]2)C1`, the figure is 398 nM; as for `CN1CCN(C(=O)c2cc3ccccc3s2)CC1`, 2510 nM.
Still for that read-out and setting: in the case of `CNC1CN(C(=O)c2cc3cccc(F)c3[nH]2)C1` it was 398 nM; in that of `O=C(c1cc2cc(Cl)ccc2[nH]1)N1CCNCC1`, 12.6 nM; in that of `CN1CCN(C(=O)c2cc3cccc(Cl)c3[nH]2)CC1`, 20 nM.
Regarding `CN1CCCN(C(=O)c2cc3ccccc3[nH]2)CC1`, the Ki at Histamine H4 receptor was 398 nM.
Regarding `COc1cccc2[nH]c(C(=O)N3CCN(C)CC3)cc12`, the affinity on Histamine H4 receptor, expressed as Ki, was 1000 nM.
`CN1CCN(C(=O)c2cc3c(Cl)cccc3[nH]2)CC1`: the Ki at Histamine H4 receptor is 31.6 nM. Against the preceding molecule, the Ki is about 32-fold lower.
`Cc1cc(Cl)cc2cc(C(=O)N3CCN(C)CC3)[nH]c12` yielded a solubility in data set [1] of 57 µg/mL (≈ 195 µM). The half-life in data set [2] was 2 min; in data set [3], over 45 min. The inhibition constant Ki at Histamine H4 receptor is 6.31 nM.
`CN1CCN(C(=O)c2cc3ncccc3[nH]2)CC1`: affinity on Histamine H4 receptor was put at a Ki of 3980 nM.
Regarding `CN1CCN(C(=O)c2cc3c(N)cccc3[nH]2)CC1`, on Histamine H4 receptor, the Ki was 316 nM. This Ki is about 13-fold lower than that of the molecule before.
`CNC1CN(C(=O)c2cc3cc(Cl)cc(F)c3[nH]2)C1` had a Ki at Histamine H4 receptor of 100 nM. This Ki is about 3.2-fold lower than that of the molecule before.
With `CN1CCN(C(=O)c2cc3cnccc3[nH]2)CC1`, affinity at Histamine H4 receptor was put at a Ki of 6310 nM.
Still for that read-out and setting: as for `COc1ccc2cc(C(=O)N3CCN(C)CC3)[nH]c2c1`, the figure is 15800 nM; as for `CN1CCN(C(=O)c2cc3ccc(Cl)cc3[nH]2)CC1`, 158 nM; as for `COc1ccc2[nH]c(C(=O)N3CCN(C)CC3)cc2c1`, 1000 nM.

(Values after ChEMBL document CHEMBL2046401, “Detailed structure-activity relationship of indolecarboxamides as H4 receptor ligands” (Eur J Med Chem, 2012).)
